{
  "source": "ChEMBL document CHEMBL3228024",
  "about": "“Prodrug analogues of the antitumor alkaloid camptothecin” (1979)",
  "type_in_all_cases": "functional",
  "key": {"P388 [1]": {"tested_on": "P388", "experiment": "Antitumor activity against mouse P388 cells allografted in mouse assessed as increase in mouse survival time at 62.5 mg/kg, iv for 4 to 9 days relative to control", "outline": "(§1)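 Mice bearing P388 leukemia (NCI protocol 3PS31), six mice per test, drug injected daily for 9 days (in some tests for only 6 days). Controls were 20–30 animals receiving no injection. Activity was expressed as mean/median survival time of the test group divided by that of the control group ×100.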"}, "[2]": {"experiment": "Cytotoxicity against human 9KB cells"}, "P388 [3]": {"tested_on": "P388", "experiment": "Cytotoxicity against mouse P388 cells"}, "L1210 [4]": {"tested_on": "L1210", "experiment": "Cytotoxicity against mouse L1210 cells"}, "[5]": {"experiment": "Cytotoxicity against human 9KB cells relative to camptothecin"}, "P388 [6]": {"tested_on": "P388", "experiment": "Cytotoxicity against mouse P388 cells relative to camptothecin"}, "L1210 [7]": {"tested_on": "L1210", "experiment": "Cytotoxicity against mouse L1210 cells relative to camptothecin"}, "P388 [8]": {"tested_on": "P388", "experiment": "Antitumor activity against mouse P388 cells allografted in mouse assessed as increase in mouse survival time at 6.5 mg/kg, iv for 4 to 9 days relative to control", "outline": "as §1"}, "P388 [9]": {"tested_on": "P388", "experiment": "Antitumor activity against mouse P388 cells allografted in mouse assessed as increase in mouse survival time at 2.5 mg/kg, iv for 6 days relative to control", "outline": "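NCI P388 protocol 3PS31 in mice, six mice per test group. Drug was injected daily for only 6 days, with 20–30 uninjected controls. The value is the mean or median survival time of treated mice over that of controls ×100, reported as percentage increase in life span.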"}, "L1210 [10]": {"tested_on": "L1210", "experiment": "Antitumor activity against mouse L1210 cells allografted in mouse assessed as increase in mouse survival time at 6.5 mg/kg, iv for 4 to 9 days relative to control", "outline": "(§2)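 Run under NCI protocols 3LE21 (L1210) and 3PS31 (P388) in mice, six mice per test group. Drug was injected daily for 9 days, with 20–30 uninjected control animals. Mean or median survival time of the treated group was divided by that of controls and multiplied by 100, then reported as percentage increase in life span.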"}, "P388 [11]": {"tested_on": "P388", "experiment": "Antitumor activity against mouse P388 cells allografted in mouse assessed as increase in mouse survival time at 10 mg/kg, iv for 4 to 9 days relative to control", "outline": "as §2"}, "P388 [12]": {"tested_on": "P388", "experiment": "Antitumor activity against mouse P388 cells allografted in mouse assessed as increase in mouse survival time at 3.3 mg/kg, iv for 4 to 9 days relative to control", "outline": "as §2"}, "P388 [13]": {"tested_on": "P388", "experiment": "Antitumor activity against mouse P388 cells allografted in mouse assessed as increase in mouse survival time at 1.1 mg/kg, iv for 4 to 9 days relative to control", "outline": "as §2"}, "P388 [14]": {"tested_on": "P388", "experiment": "Antitumor activity against mouse P388 cells allografted in mouse assessed as increase in mouse survival time at 0.4 mg/kg, iv for 4 to 9 days relative to control", "outline": "as §2"}, "L1210 [15]": {"tested_on": "L1210", "experiment": "Antitumor activity against mouse L1210 cells allografted in mouse assessed as increase in mouse survival time at 10 mg/kg, iv for 4 to 9 days relative to control", "outline": "as §2"}, "L1210 [16]": {"tested_on": "L1210", "experiment": "Antitumor activity against mouse L1210 cells allografted in mouse assessed as increase in mouse survival time at 3.3 mg/kg, iv for 4 to 9 days relative to control", "outline": "as §2"}, "L1210 [17]": {"tested_on": "L1210", "experiment": "Antitumor activity against mouse L1210 cells allografted in mouse assessed as increase in mouse survival time at 1.1 mg/kg, iv for 4 to 9 days relative to control", "outline": "as §2"}, "L1210 [18]": {"tested_on": "L1210", "experiment": "Antitumor activity against mouse L1210 cells allografted in mouse assessed as increase in mouse survival time at 0.4 mg/kg, iv for 4 to 9 days relative to control", "outline": "as §2"}, "P388 [19]": {"tested_on": "P388", "experiment": "Antitumor activity against mouse P388 cells allografted in mouse assessed as increase in mouse survival time at 18.9 mg/kg, iv for 4 to 9 days relative to control", "outline": "as §2"}, "P388 [20]": {"tested_on": "P388", "experiment": "Antitumor activity against mouse P388 cells allografted in mouse assessed as increase in mouse survival time at 5.1 mg/kg, iv for 4 to 9 days relative to control", "outline": "as §2"}, "L1210 [21]": {"tested_on": "L1210", "experiment": "Antitumor activity against mouse L1210 cells allografted in mouse assessed as increase in mouse survival time at 62.5 mg/kg, iv for 4 to 9 days relative to control", "outline": "as §2"}, "L1210 [22]": {"tested_on": "L1210", "experiment": "Antitumor activity against mouse L1210 cells allografted in mouse assessed as increase in mouse survival time at 18.9 mg/kg, iv for 4 to 9 days relative to control", "outline": "as §2"}, "L1210 [23]": {"tested_on": "L1210", "experiment": "Antitumor activity against mouse L1210 cells allografted in mouse assessed as increase in mouse survival time at 5.1 mg/kg, iv for 4 to 9 days relative to control", "outline": "as §2"}},
  "data": [
    {"smiles": "CC[C@@](O)(C(=O)NC(C)C)c1cc2n(c(=O)c1CN1CCCC1)Cc1cc3ccccc3nc1-2.Cl", "values": [
      {"measurement": "T/C", "setting": "P388 [1]", "result": 125, "unit": "%"}
    ]},
    {"smiles": "C=CC(=O)OCc1c([C@@](O)(CC)C(=O)NC(C)C)cc2n(c1=O)Cc1cc3ccccc3nc1-2", "values": [
      {"measurement": "ED50", "setting": "[2]", "result": 6.9, "unit": "×10⁻⁵ umol/ml"},
      {"measurement": "ED50", "setting": "P388 [3]", "result": 3.9, "unit": "×10⁻⁴ umol/ml"},
      {"measurement": "ED50", "setting": "L1210 [4]", "result": 7.6, "unit": "×10⁻⁴ umol/ml"},
      {"measurement": "Activity", "setting": "[5]", "result": 25, "unit": "%"},
      {"measurement": "Activity", "setting": "P388 [6]", "result": 0.45, "unit": "%"},
      {"measurement": "Activity", "setting": "L1210 [7]", "result": 2.7, "unit": "%"},
      {"measurement": "T/C", "setting": "P388 [8]", "result": 155, "unit": "%"},
      {"measurement": "T/C", "setting": "P388 [9]", "result": 165, "unit": "%"},
      {"measurement": "T/C", "setting": "L1210 [10]", "result": 125, "unit": "%"}
    ]},
    {"smiles": "CC[C@@]1(O)C(=O)OCc2c1cc1n(c2=O)Cc2cc3ccccc3nc2-1", "note": "[CAMPTOTHECIN]", "values": [
      {"measurement": "ED50", "setting": "[2]", "result": "<2.8", "unit": "×10⁻⁶ umol/ml"},
      {"measurement": "ED50", "setting": "P388 [3]", "result": 8.6, "unit": "×10⁻⁶ umol/ml"},
      {"measurement": "ED50", "setting": "L1210 [4]", "result": 2.8, "unit": "×10⁻⁶ umol/ml"},
      {"measurement": "T/C", "setting": "P388 [11]", "result": 81, "unit": "%"},
      {"measurement": "T/C", "setting": "P388 [12]", "result": 204, "unit": "%"},
      {"measurement": "T/C", "setting": "P388 [13]", "result": 147, "unit": "%"},
      {"measurement": "T/C", "setting": "P388 [14]", "result": 137, "unit": "%"},
      {"measurement": "T/C", "setting": "L1210 [15]", "result": 85, "unit": "%"},
      {"measurement": "T/C", "setting": "L1210 [16]", "result": 168, "unit": "%"},
      {"measurement": "T/C", "setting": "L1210 [17]", "result": 131, "unit": "%"},
      {"measurement": "T/C", "setting": "L1210 [18]", "result": 114, "unit": "%"}
    ]},
    {"smiles": "CC[C@@](O)(C(=O)NC(C)C)c1cc2n(c(=O)c1CN1CCCC1)Cc1cc3ccccc3nc1-2", "values": [
      {"measurement": "ED50", "setting": "[2]", "result": 2.2, "unit": "×10⁻⁵ umol/ml"},
      {"measurement": "ED50", "setting": "P388 [3]", "result": 1.1, "unit": "×10⁻⁴ umol/ml"},
      {"measurement": "ED50", "setting": "L1210 [4]", "result": 6.5, "unit": "×10⁻⁵ umol/ml"},
      {"measurement": "Activity", "setting": "[5]", "result": 7.8, "unit": "%"},
      {"measurement": "Activity", "setting": "P388 [6]", "result": 0.13, "unit": "%"},
      {"measurement": "Activity", "setting": "L1210 [7]", "result": 23, "unit": "%"},
      {"measurement": "T/C", "setting": "P388 [19]", "result": 126, "unit": "%"},
      {"measurement": "T/C", "setting": "P388 [20]", "result": 111, "unit": "%"},
      {"measurement": "T/C", "setting": "L1210 [21]", "result": 113, "unit": "%"},
      {"measurement": "T/C", "setting": "L1210 [22]", "result": 101, "unit": "%"},
      {"measurement": "T/C", "setting": "L1210 [23]", "result": 109, "unit": "%"}
    ]}
  ]
}
